Assay outcomes (PubChem)
Shown is part of a subset that was picked to be rich in hits.
Fibroblast inh – blocks proliferation of human lung fibroblasts; LL 47 human lung fibroblast viability, ATP luminescence; hits give low values; viability, % at 10 µM; 85,000 compounds, 1.1% hits; AID 719;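 active = viability at or below 50% in the single dose screen; inactive = viability above 50%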;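 note: compound exposure lasted 72 h before the ATP readout; 100% = median luminescence of untreated cell-only wells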
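Test system: LL 47 human lung fibroblasts; Quantity: 1,150 cells/well; Buffer or medium: IMEM plus 15% FBS; Dosing: tenfold compound dosing solution, DMSO at 0.1%; Timing: overnight cell rest, 72 h compound treatment at 37 °C; Detection: ATP-based CellTiter-Glo luminescent readout; Read-out basis: viability percentage against median untreated-cell control; Controls: cell-only wells, no compound.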
bCat KO growth – beta-catenin-lacking colon tumor cell growth suppression; viability, % at 10 µM; HCT116 beta-catenin knockout viability, CellTiter-Glo, 60 h; hits give low values; 140,000 compounds, 1.5% hits;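 active = viability at or under a set limit, the compound median less 4 SD, cut at about 6% in these data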;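 note: 0% = Hyamine 1622 control at 20 µM and 100% = untreated cell control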
H69AR growth 86K – growth inhibitors of human H69AR lung tumor cells. H69AR lung tumor viability, ATP luminescence, 72 h; hits give low values. viability, % at 10 µM. 85,000 compounds, 6% hits;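 active = viability at or below 40%; inactive = viability above 40%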;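 note: multidrug resistant small cell line overexpressing MRP-1 efflux transporter; 100% = mean luminescence of untreated control wells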
HCT116 PTEN-null – growth suppressors of cells with PTEN tumor suppressor deletion; 140,000 compounds, 1.2% hits; viability, % at 10 µM; HCT116 PTEN-null viability, CellTiter-Glo, 60 h; hits give low values; AID 827;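 active = viability at or below a set limit, 4 SD under the median of all tested compounds, cut at about 3.7% in these data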;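 note: PTEN knockout HCT116 line with beta catenin targeted HCT116 as companion control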
HUVEC inhibit – human endothelial cell proliferation inhibition; AID 648; viability, % at 10 µM (by protocol); HUVEC proliferation, CellTiter-Glo luminescence, 72 h; hits give low values; 86,000 compounds, 1.1% hits;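 active = viability at or below 30%; inactive = viability above 30%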;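 note: 100% = median luminescence of DMSO-only cell control wells on each plate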
* marks the source's active call; other numbers are inactive results; x = no result shown.

SMILES	Fibroblast inh	bCat KO growth	H69AR growth 86K	HCT116 PTEN-null	HUVEC inhibit
Cc1ccccc1Nc1nnc(SCC(=O)NC2CCCc3ccccc32)s1 (stereo unspecified)	x	77.7	x	77.0	x
O=C(CSc1nnc2c(Cl)cc(Cl)cn12)N1CCN(c2ccc(F)cc2)CC1	x	88.7	x	87.2	x
CCCn1c(=O)c2ccccc2n2c(SCc3nc4ccccc4s3)nnc12	x	87.2	30.6*	79.4	84.7
COc1ccc(-n2c(COc3ccc(Cl)cc3)nnc2SCc2ccc(C#N)cc2)cc1	91.1	71.4	31.8*	59.0	89.9
Cc1ccc(Cl)cc1N1CCN(Cc2nc3c(c(=O)[nH]c(=O)n3C)n2Cc2ccccc2F)CC1	85.5	x	18.8*	x	42.2
N#Cc1c(NCCN)nc(-c2ccccc2)c2c1CCCC2	66.5	50.9	6.0*	34.2	88.8
CCN(CC)C(=O)c1cnn(-c2ccccc2)c1NC(=O)c1cccs1	101.2	100.3	101.6	96.9	104.8
COc1ccc(OC)c(C2=Nn3c(nnc3-c3ccco3)SC2)c1	82.9	84.9	54.0	93.1	77.7
CC(C)OC(=O)/C(=C\c1cccc2ccccc12)NC(=O)c1ccccc1	x	91.6	x	92.0	x
O=S(=O)(CCOc1ccccc1)c1nc2ccccc2[nH]1	85.4	12.9	0.3*	30.4	78.4
CN(c1ccccc1)c1ccc(/C=C/[N+](=O)[O-])cc1	x	4.7*	x	3.5*	x
COC(=O)c1ccsc1NC(=O)CN1CCN(Cc2ccc3c(c2)OCO3)CC1	x	78.8	x	80.2	x
COC(=O)Oc1nsnc1N1CCOCC1	92.6	100.8	2.7*	118.5	94.1
CCCc1nc(SCC(=O)N2CCCC2)c2ccccc2n1	92.5	79.1	37.8*	70.2	82.4
CCOC(=O)COc1ccc(S(=O)(=O)N2CCc3ccccc3C2)cc1	61.3	87.0	92.3	87.8	6.2*
CCC(Sc1nc2n[nH]c(C)c2c(=N)n1-c1cccc(Cl)c1)C(=O)NCCOC (stereo unspecified)	x	59.4	x	51.1	x
CC1CN(c2nc3c(c(=O)n(Cc4ccc(Cl)c(Cl)c4)c(=O)n3C)n2C)CC(C)O1 (stereo unspecified)	88.1	62.8	95.5	57.2	90.0
COc1cc(C(=O)O/N=C2\CCCc3c2ccc(OC)c3[N+](=O)[O-])cc(OC)c1OC	71.4	69.7	16.9*	78.0	57.9
COc1ccccc1NS(=O)(=O)c1ccc(NN=C2CCCCC2)c([N+](=O)[O-])c1	x	79.7	x	79.9	x
O=C(C1CCCN(S(=O)(=O)Cc2ccccc2)C1)N1CCC(Cc2ccccc2)CC1 (stereo unspecified)	99.2	76.9	26.3*	83.6	86.4
O=C(/C(=C/c1ccc(Cl)cc1)c1nc2ccccc2[nH]1)c1ccccc1	x	1.2*	x	0.8*	x
O=C(NCCC1=CCCCC1)c1coc(=O)c(Br)c1	x	1.1*	x	1.0*	x
O=C(CSc1ccc2c(c1)OCCO2)Nc1ccc(Cl)cn1	92.2	91.8	98.6	92.8	19.2*
Cc1ccc(CNC(=O)CSc2c3c(nc4cc(Cl)ccc24)CCCC3)o1	87.3	70.5	2.7*	61.8	81.7
COC(=O)c1cc(OC)c(OC)cc1NC(=O)C(C)c1ccc([N+](=O)[O-])cc1 (stereo unspecified)	x	94.1	x	82.0	x
SMILES	Fibroblast inh	bCat KO growth	H69AR growth 86K	HCT116 PTEN-null	HUVEC inhibit
CCSc1ccc(NC(=O)c2cccnc2)cc1	100.4	93.5	33.1*	84.5	105.0
O=C(CSc1nnc(-c2c[nH]c3ccccc23)o1)N(Cc1ccccc1)c1ccc(F)cc1	108.0	19.7	55.7	13.6	81.9
O=S(=O)(/C=C/c1ccccc1)Oc1ccccc1	64.4	96.7	7.4*	x	77.0
COc1ccc(N(C(=O)C(C)C)S(=O)(=O)c2cccs2)cc1	80.7	82.9	17.5*	82.9	65.2
Cc1ccc(SCC(=O)N2c3ccccc3Sc3ccccc32)cc1	x	19.0	x	12.9	x
COc1cc(NC(=O)c2ccccc2-c2ccccc2)cc(OC)c1	x	91.8	x	87.4	x
CCNS(=O)(=O)c1ccc(CCC(=O)NCCC2=CCCCC2)cc1	x	96.2	x	95.7	x
O=C(c1cc(-c2ccccc2)nc2ccccc12)N1CCN(c2ccccn2)CC1	94.6	85.9	57.7	69.1	86.3
CC1(C)OC(=O)N(c2ccccc2)C12C=Cc1cc(Br)ccc1O2 (stereo unspecified)	91.0	65.9	18.4*	52.1	99.7
CCOc1cc2c(cc1OCC)C(c1ccccc1)N(c1ccccc1)C(=O)C2 (stereo unspecified)	x	42.6	x	50.8	x
O=C(Oc1ccc(F)cc1C(=O)/C=C/c1cccs1)c1cccc([N+](=O)[O-])c1	63.8	60.2	3.0*	50.0	59.7
CC(=O)c1c(C)[nH]c(C(=O)CSc2nc3ccccc3c(=O)n2CCCN2CCOCC2)c1C	81.1	59.2	65.6	58.4	86.0
c1nc(N2CCNCC2)c2sc3nc(N4CCOCC4)c4c(c3c2n1)CCC4	4.0*	x	7.9*	x	72.4
CN(CCNC(=O)c1cc2c(=O)n(C)c3ccccc3c2n1C)Cc1ccccc1	73.2	2.4*	37.4*	3.3*	49.7
O=C(CCn1c(SCC(=O)NCc2ccco2)nc2ccccc2c1=O)NCCc1ccccc1	102.7	91.2	97.0	98.7	91.0
O=[N+]([O-])c1cc(-c2nc(-c3ccncc3)no2)ccc1Cl	x	2.8*	x	2.3*	x
COCCn1c(SCC(=O)Nc2ccc(NC(=O)c3ccco3)c(OC)c2)nc2ccccc2c1=O	93.2	105.0	31.4*	109.0	32.5
O=[N+]([O-])/C=C/c1cn(Cc2ccc(Cl)cc2)c2ccccc12	x	10.4	x	1.9*	x
Cc1ccc(NC(=O)COC(=O)CNC(=O)c2ccc(Br)cc2)c(C)c1	x	97.5	x	103.4	x
CC(=O)c1cc2c(cc1NC(=O)c1cc(C)nn1-c1ccccc1)OCO2	73.9	34.9	33.4*	32.7	46.3
CCOc1cccc2cc(-c3csc(NC(=O)CCC(=O)N4CCN(C)CC4)n3)c(=O)oc12	66.1	x	32.8*	x	77.9
CCSc1nnc(NC(=O)c2ccccn2)s1	x	10.7	17.6*	6.6	44.6
Cc1nc2ccccn2c1-c1csc(NCc2ccco2)n1	90.9	63.8	77.9	70.5	97.8
O=C(Nc1ccc([N+](=O)[O-])cc1)/C(=C/c1cccc([N+](=O)[O-])c1)NC(=O)C1CCCCC1	84.8	71.2	56.8	53.8	84.1
COc1ccccc1NC(=O)Cn1cnc2sc(C)c(S(=O)(=O)N3CCCCC3)c2c1=O	109.8	95.7	100.4	90.0	105.8
O=S(=O)(Nc1cccc2cn[nH]c12)c1ccc(F)cc1	104.1	110.6	107.1	89.1	103.5
CCn1c(C)nc2cc(C(=O)N/N=C/c3ccc(OC)c(O)c3)ccc21	x	90.3	x	100.7	x
O=C1/C(=C/c2cccnc2)Oc2cc(OS(=O)(=O)c3ccc(Cl)cc3)ccc21	97.7	88.0	86.8	88.8	91.0
CCn1c(SCC(=O)NC2CCCCC2)nc2c(c1=O)SC(C)C2 (stereo unspecified)	94.4	99.8	38.9*	90.9	89.9
